Data taken from PubChem BioAssay AID651708 (Sanford-Burnham Center for Chemical Genomics, 2012).
Activity calls are given as the source filed them.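 Rule for the calls: active = compound with IC50 above 30 µM at both the APJ and CCR6 off-target receptors, and at most 10 µM at CXCR6; inactive = the rest.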

Tests used:
Experiment in all cases: GPCR panel antagonist activity incl. apelin receptor – cell-based, CHO-K1 PathHunter beta-arrestin, luminescence, set 3, selectivity assay for CXCR6 antagonist project, profiling panel (AID 651708)
[1] = biological target: Apelin receptor (Homo sapiens) (UniProt P35414); details: antagonist mode, APJ
Sequence of Apelin receptor (Homo sapiens) (P35414 whole entry, looked up): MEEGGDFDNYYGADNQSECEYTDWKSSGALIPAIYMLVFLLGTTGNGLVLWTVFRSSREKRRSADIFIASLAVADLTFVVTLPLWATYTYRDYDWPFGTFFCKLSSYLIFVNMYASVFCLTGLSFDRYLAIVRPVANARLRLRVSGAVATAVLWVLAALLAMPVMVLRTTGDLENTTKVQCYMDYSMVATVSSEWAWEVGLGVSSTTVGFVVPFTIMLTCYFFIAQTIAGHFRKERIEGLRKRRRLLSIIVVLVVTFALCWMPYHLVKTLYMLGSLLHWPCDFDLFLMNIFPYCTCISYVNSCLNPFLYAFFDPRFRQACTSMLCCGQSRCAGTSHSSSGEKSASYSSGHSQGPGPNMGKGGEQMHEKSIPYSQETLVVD
How it was run: (§1)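 Signal: β-arrestin recruitment luminescence; test system: CHO-K1 PathHunter β-arrestin cell lines for APJ, CCR6 or CXCR6; also added: APJ 10 nM Apelin-13, CCR6 14 nM CCL20, CXCR6 CXCL16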

[2] = biological target: C-C chemokine receptor type 6 (Homo sapiens) (UniProt P51684); details: antagonist mode
Sequence of C-C chemokine receptor type 6 (Homo sapiens) (P51684 whole entry, looked up): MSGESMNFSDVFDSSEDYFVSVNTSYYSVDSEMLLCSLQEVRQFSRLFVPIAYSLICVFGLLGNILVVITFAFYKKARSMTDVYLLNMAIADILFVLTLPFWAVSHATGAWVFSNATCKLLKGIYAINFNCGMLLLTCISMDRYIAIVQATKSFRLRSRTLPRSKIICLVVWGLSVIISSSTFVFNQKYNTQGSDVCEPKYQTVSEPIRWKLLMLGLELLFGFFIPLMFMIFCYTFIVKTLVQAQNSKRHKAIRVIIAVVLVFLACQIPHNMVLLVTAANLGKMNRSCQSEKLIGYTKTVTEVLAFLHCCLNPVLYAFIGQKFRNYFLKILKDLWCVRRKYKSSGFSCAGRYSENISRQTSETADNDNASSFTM
How it was run: as §1

[3] = biological target: C-X-C chemokine receptor type 6 (Homo sapiens) (UniProt O00574); details: antagonist mode
Sequence of C-X-C chemokine receptor type 6 (Homo sapiens) (O00574 whole entry, looked up): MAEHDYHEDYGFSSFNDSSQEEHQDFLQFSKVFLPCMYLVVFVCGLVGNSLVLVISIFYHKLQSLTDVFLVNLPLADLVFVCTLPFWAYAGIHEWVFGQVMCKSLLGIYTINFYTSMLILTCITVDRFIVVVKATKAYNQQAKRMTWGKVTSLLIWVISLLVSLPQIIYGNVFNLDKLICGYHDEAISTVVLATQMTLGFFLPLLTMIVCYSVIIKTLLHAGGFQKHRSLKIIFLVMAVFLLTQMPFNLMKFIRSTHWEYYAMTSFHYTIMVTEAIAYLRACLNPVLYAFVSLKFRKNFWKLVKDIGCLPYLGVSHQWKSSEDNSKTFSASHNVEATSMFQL
How it was run: as §1

Row | IC50 ([1]; run 1) | IC50 ([1]; run 2) | IC50 ([2]; CCR6, mean of runs) | IC50 ([2]; CCR6, run 1) | IC50 ([2]; CCR6, run 2) | IC50 ([3]; CXCR6, mean of runs) | IC50 ([3]; CXCR6, run 1) | IC50 ([3]; CXCR6, run 2) | IC50 ([1]; mean of runs) | SMILES
1 | > 79 µM | > 79 µM | > 79 µM (inactive) | > 79 µM | > 79 µM | > 79 µM (inactive) | > 79 µM | > 79 µM | > 79 µM (inactive) | O=C(CN1C2CCCC1CC(NC(=O)c1ccccc1)C2)Nc1ccccc1 (configuration not stated)
2 | > 79 µM | 0.818 µM | > 79 µM (inactive) | > 79 µM | > 79 µM | 0.338 µM | 0.191 µM | 0.484 µM | – | COc1cc(C(=O)NC2CC3CCCC(C2)N3CC(=O)Nc2ccccc2Cl)cc(OC)c1OC (configuration not stated)

The remaining lines, values behind:

Row | SMILES | IC50 ([1]; run 1) | IC50 ([1]; run 2) | IC50 ([2]; CCR6, mean of runs) | IC50 ([2]; CCR6, run 1) | IC50 ([2]; CCR6, run 2) | IC50 ([3]; CXCR6, mean of runs) | IC50 ([3]; CXCR6, run 1) | IC50 ([3]; CXCR6, run 2) | IC50 ([1]; mean of runs)
3 | O=C(CN1C2CCCC1CC(NC(=O)c1ccc3c(c1)OCO3)C2)Nc1ccc(Cl)cc1 (configuration not stated) | > 79 µM | 36.9 µM | > 79 µM (inactive) | > 79 µM | > 79 µM | > 79 µM (inactive) | > 79 µM | > 79 µM | –
4 | COc1ccc(NC(=O)CN2C3CCCC2CC(NC(=O)c2ccc(OC)c(OC)c2)C3)cc1 (configuration not stated) | > 79 µM | 0.307 µM | > 79 µM (inactive) | > 79 µM | > 79 µM | > 79 µM (inactive) | > 79 µM | > 79 µM | –
5 | COc1cccc(C(=O)NC2CC3CCCC(C2)N3CC(=O)Nc2ccc(Cl)cc2)c1 (configuration not stated) | > 79 µM | > 79 µM | > 79 µM (inactive) | > 79 µM | > 79 µM | > 79 µM (inactive) | > 79 µM | > 79 µM | > 79 µM (inactive)
